Measurements taken from ChEMBL document CHEMBL1212890, “Synthesis and biological evaluation of tetracyclic fluoroquinolones as antibacterial and anticancer agents” (Bioorg Med Chem, 2010).
Values after ≈ are worked out from the molar mass of the structure shown. Active and inactive are the calls of the source. The rule behind the calls is not given here.

Assays:
[1] = Cytotoxicity against human HDF after 72 hrs by MTT assay; type: cell-based
Outline: (§1)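 Cells kept in medium with 2 mM glutamine and 10% FBS at 37 °C, 5% CO2. Compounds dissolved in DMSO just before addition (final ≤0.1% v/v; same solvent in controls). After 72 h exposure, viability read by MTT. Triplicates, ≥3 independent experiments. Dose–response fitted with single or double Hill functions; IC50 extrapolated from curves.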

A549 = assay: Cytotoxicity against human A549 cells after 72 hrs by MTT assay; type: functional, cell-based; details: A549, 72 h; outline: as §1
Bacillus subtilis = assay: Antimicrobial activity against Bacillus subtilis ATCC 6633 after 24 hrs by broth microdilution method; type: functional; details: ATCC 6633, 24 h
Outline: (§2)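 Broth dilution method. H. influenzae grown in Haemophilus Test Medium, other bacteria in Mueller Hinton Broth. Compounds dissolved in DMSO and diluted in growth medium. Incubated 24 h at 37 °C. MIC is the lowest concentration inhibiting reproduction of the organism. Drug-free tubes served as growth controls, organism-free tubes as purity controls, and solvent-only tubes as controls.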

[2] = test system: Staphylococcus epidermidis; assay: Antimicrobial activity against Staphylococcus epidermidis ATCC 12228 after 24 hrs by broth microdilution method; type: functional; details: ATCC 12228, 24 h; outline: as §2
Staphylococcus aureus [3] = assay: Antimicrobial activity against Staphylococcus aureus ATCC 6538 after 24 hrs by broth microdilution method; type: functional; details: ATCC 6538, 24 h; outline: as §2
[4] = Inhibition of Escherichia coli DNA gyrase-mediated supercoiling of pBR322 using bromothymol blue by electrophoresis
Outline: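 E. coli gyrase supercoiling of relaxed pBR322 in 35 mM Tris–HCl pH 7.5, 24 mM KCl, 4 mM MgCl2, 2 mM DTT, 1.8 mM spermidine, 1 mM ATP, 6.5% glycerol, 0.1 mg/mL albumin. Incubated 30 min at 37 °C, stopped with chloroform/isoamyl alcohol, run on 1% agarose and gel-quantitated. IC50 is the concentration halving supercoiling versus drug-free control. ≥3 independent experiments.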

[5] = test system: Staphylococcus epidermidis; assay: Antimicrobial activity against quinolone and penicillin-resistant Staphylococcus epidermidis SER after 24 hrs by broth microdilution method; type: functional
Outline: (§3)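 Broth dilution in Mueller Hinton Broth; compounds dissolved in DMSO and diluted in growth medium. […] Drug-free tubes served as growth controls and organism-free tubes as purity controls, with solvent-only controls included. Ciprofloxacin, levofloxacin, moxifloxacin and gemifloxacin were the reference drugs.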

Pseudomonas aeruginosa [6] = assay: Antimicrobial activity against Pseudomonas aeruginosa ATCC 9027 after 24 hrs by broth microdilution method; type: functional; details: ATCC 9027, 24 h; outline: as §2
Staphylococcus aureus [7] = assay: Antimicrobial activity against quinolone and penicillin-resistant Staphylococcus aureus SAR72 after 24 hrs by broth microdilution method; type: functional; outline: as §3
Haemophilus influenzae = assay: Antimicrobial activity against Haemophilus influenzae ATCC 19418 after 24 hrs by broth microdilution method; type: functional; details: ATCC 19418, 24 h; outline: as §2
Acinetobacter baumannii [8] = assay: Antimicrobial activity against quinolone and penicillin-resistant Acinetobacter baumannii after 24 hrs by broth microdilution method; type: functional; outline: as §3
Pseudomonas aeruginosa [9] = assay: Antimicrobial activity against quinolone and penicillin-resistant Pseudomonas aeruginosa after 24 hrs by broth microdilution method; type: functional; outline: as §3
MCF7 = assay: Cytotoxicity against human MCF7 cells after 72 hrs by MTT assay; type: functional, cell-based; details: MCF7, 72 h; outline: as §1
Acinetobacter baumannii [10] = assay: Antimicrobial activity against Acinetobacter baumannii ATCC 19606 after 24 hrs by broth microdilution method; type: functional; details: ATCC 19606, 24 h; outline: as §2
Staphylococcus aureus [11] = assay: Antimicrobial activity against quinolone and penicillin-resistant Staphylococcus aureus SAR4790 after 24 hrs by broth microdilution method; type: functional; outline: as §3
Escherichia coli [12] = assay: Antimicrobial activity against quinolone and penicillin-resistant Escherichia coli after 24 hrs by broth microdilution method; type: functional; outline: as §3
Escherichia coli [13] = assay: Antimicrobial activity against Escherichia coli ATCC 8739 after 24 hrs by broth microdilution method; type: functional; details: ATCC 8739, 24 h; outline: as §2
[14] = Inhibition of Escherichia coli DNA topoisomerase-4-mediated decatenation of kinetoplast DNA by electrophoresis

## COc1c(C)cc2c([nH]c3c2c(F)cc2c(=O)c(C(=O)O)cn(C4CC4)c23)c1C
[1]
  IC50: > 10 µM
A549
  IC50: 3 µM
Bacillus subtilis
  MIC: 0.07 µg/mL (≈ 0.177 µM)
[2]
  MIC: 25 µg/mL (≈ 63.4 µM)
Staphylococcus aureus [3]
  MIC: 6 µg/mL (≈ 15.2 µM)
[4]
  IC50: > 30 µg/mL
[5]
  MIC: > 100 µg/mL
Pseudomonas aeruginosa [6]
  MIC: > 100 µg/mL
Staphylococcus aureus [7]; SAR72, 24 h
  MIC: > 100 µg/mL
Haemophilus influenzae
  MIC: 6 µg/mL (≈ 15.2 µM)
Acinetobacter baumannii [8]
  MIC: inactive
Pseudomonas aeruginosa [9]
  MIC: inactive
MCF7
  IC50: 1.7 µM
Acinetobacter baumannii [10]
  MIC: > 100 µg/mL
Staphylococcus aureus [11]; SAR4790, 24 h
  MIC: > 100 µg/mL
Escherichia coli [12]
  MIC: inactive
Escherichia coli [13]
  MIC: > 100 µg/mL
[14]
  IC50: 31 µg/mL (≈ 78.6 µM)

## CO/N=C1\CN(c2nc3c(cc2F)c(=O)c(C(=O)O)cn3C2CC2)CC1CN (stereo not drawn) [GEMIFLOXACIN]
Bacillus subtilis
  MIC: 0.007 µg/mL (≈ 0.018 µM)
[2]
  MIC: 0.015 µg/mL (≈ 0.0385 µM)
Staphylococcus aureus [3]
  MIC: 0.015 µg/mL (≈ 0.0385 µM)
[5]
  MIC: 50 µg/mL (≈ 128 µM)
Pseudomonas aeruginosa [6]
  MIC: 0.07 µg/mL (≈ 0.18 µM)
Staphylococcus aureus [7]; SAR72, 24 h
  MIC: 6 µg/mL (≈ 15.4 µM)
Haemophilus influenzae
  MIC: 0.015 µg/mL (≈ 0.0385 µM)
Acinetobacter baumannii [8]
  MIC: 100 µg/mL (≈ 257 µM)
Pseudomonas aeruginosa [9]
  MIC: > 100 µg/mL
Acinetobacter baumannii [10]
  MIC: 0.3 µg/mL (≈ 0.77 µM)
Staphylococcus aureus [11]; SAR4790, 24 h
  MIC: 50 µg/mL (≈ 128 µM)
Escherichia coli [12]
  MIC: 50 µg/mL (≈ 128 µM)
Escherichia coli [13]
  MIC: 0.015 µg/mL (≈ 0.0385 µM)

## O=C(O)c1cn(C2CC2)c2cc(N3CCNCC3)c(F)cc2c1=O [CIPROFLOXACIN]
Bacillus subtilis
  MIC: 0.03 µg/mL (≈ 0.0905 µM)
[2]
  MIC: 0.07 µg/mL (≈ 0.211 µM)
Staphylococcus aureus [3]
  MIC: 0.3 µg/mL (≈ 0.905 µM)
[4]
  IC50: 0.34 µg/mL (≈ 1.03 µM)
[5]
  MIC: 100 µg/mL (≈ 302 µM)
Pseudomonas aeruginosa [6]
  MIC: 0.07 µg/mL (≈ 0.211 µM)
Staphylococcus aureus [7]; SAR72, 24 h
  MIC: 100 µg/mL (≈ 302 µM)
Haemophilus influenzae
  MIC: 0.15 µg/mL (≈ 0.453 µM)
Acinetobacter baumannii [8]
  MIC: > 100 µg/mL
Acinetobacter baumannii [10]
  MIC: 0.7 µg/mL (≈ 2.11 µM)
Staphylococcus aureus [11]; SAR4790, 24 h
  MIC: > 100 µg/mL
[14]
  IC50: 4.6 µg/mL (≈ 13.9 µM)

## O=C(O)c1cn(C2CC2)c2c(cc(F)c3c2[nH]c2ccsc23)c1=O
[1]
  IC50: > 10 µM
A549
  IC50: 6.4 µM
Bacillus subtilis
  MIC: 0.003 µg/mL (≈ 0.00876 µM)
[2]
  MIC: 0.03 µg/mL (≈ 0.0876 µM)
Staphylococcus aureus [3]
  MIC: 0.03 µg/mL (≈ 0.0876 µM)
[4]
  IC50: 1.1 µg/mL (≈ 3.21 µM)
[5]
  MIC: 50 µg/mL (≈ 146 µM)
Pseudomonas aeruginosa [6]
  MIC: 50 µg/mL (≈ 146 µM)
Staphylococcus aureus [7]; SAR72, 24 h
  MIC: 12 µg/mL (≈ 35.1 µM)
Haemophilus influenzae
  MIC: 0.015 µg/mL (≈ 0.0438 µM)
Acinetobacter baumannii [8]
  MIC: > 100 µg/mL
Pseudomonas aeruginosa [9]
  MIC: > 100 µg/mL
MCF7
  IC50: 4.4 µM
Acinetobacter baumannii [10]
  MIC: 3 µg/mL (≈ 8.76 µM)
Staphylococcus aureus [11]; SAR4790, 24 h
  MIC: > 100 µg/mL
Escherichia coli [12]
  MIC: > 100 µg/mL
Escherichia coli [13]
  MIC: 1.5 µg/mL (≈ 4.38 µM)
[14]
  IC50: 100 µg/mL (≈ 292 µM)

## Cc1ccc2c(c1)[nH]c1c2c(F)cc2c(=O)c(C(=O)O)cn(C3CC3)c21
[1]
  IC50: > 10 µM
A549
  IC50: > 10 µM
Bacillus subtilis
  MIC: 0.07 µg/mL (≈ 0.2 µM)
[2]
  MIC: > 100 µg/mL
Staphylococcus aureus [3]
  MIC: > 100 µg/mL
[4]
  IC50: 3 µg/mL (≈ 8.56 µM)
[5]
  MIC: inactive
Pseudomonas aeruginosa [6]
  MIC: > 100 µg/mL
Staphylococcus aureus [7]
  MIC: inactive
Haemophilus influenzae
  MIC: > 100 µg/mL
Acinetobacter baumannii [8]
  MIC: inactive
Pseudomonas aeruginosa [9]
  MIC: inactive
MCF7
  IC50: > 10 µM
Acinetobacter baumannii [10]
  MIC: > 100 µg/mL
Staphylococcus aureus [11]
  MIC: inactive
Escherichia coli [12]
  MIC: inactive
Escherichia coli [13]
  MIC: > 100 µg/mL
[14]
  IC50: > 300 µg/mL

## COc1c(N2C[C@@H]3CCCN[C@@H]3C2)c(F)cc2c(=O)c(C(=O)O)cn(C3CC3)c12 [MOXIFLOXACIN]
Bacillus subtilis
  MIC: 0.015 µg/mL (≈ 0.0374 µM)
[2]
  MIC: 0.07 µg/mL (≈ 0.174 µM)
Staphylococcus aureus [3]
  MIC: 0.03 µg/mL (≈ 0.0747 µM)
[4]
  IC50: 0.85 µg/mL (≈ 2.12 µM)
[5]
  MIC: 50 µg/mL (≈ 125 µM)
Pseudomonas aeruginosa [6]
  MIC: 0.7 µg/mL (≈ 1.74 µM)
Staphylococcus aureus [7]; SAR72, 24 h
  MIC: 12 µg/mL (≈ 29.9 µM)
Haemophilus influenzae
  MIC: 0.03 µg/mL (≈ 0.0747 µM)
Acinetobacter baumannii [8]
  MIC: 50 µg/mL (≈ 125 µM)
Pseudomonas aeruginosa [9]
  MIC: > 100 µg/mL
Acinetobacter baumannii [10]
  MIC: 0.15 µg/mL (≈ 0.374 µM)
Staphylococcus aureus [11]; SAR4790, 24 h
  MIC: 50 µg/mL (≈ 125 µM)
Escherichia coli [13]
  MIC: 0.03 µg/mL (≈ 0.0747 µM)
[14]
  IC50: 5 µg/mL (≈ 12.5 µM)
